Assay outcomes from PubChem BioAssay.
ABHD5-PLIN5 inh: ABHD5-PLIN5 interaction inhibitors, primary screen, cell lysate, split luciferase complementation, luminescence; Perilipin-5 (Homo sapiens) + 1-acylglycerol-3-phosphate O-acyltransferase ABHD5 (Homo …; Split G. princeps luciferase complementation, 4 h; inhibition, % at 4 µM; hit rate 0.78% among 360,000;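 active = inhibition above the mean inhibition across every tested compound plus 3 SD, cut at about 22% in these data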;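 note: 0% = DMSO only wells and the 100% control is not disclosed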
Rin1 Abl inh: inhibitors of Rin1-Abl protein binding, primary screen, biochemical, TR-FRET. inhibition, % at 7.35 µM. hit rate 0.4% among 360,000. AID 588664, 2011. Tyrosine-protein kinase ABL1 (Homo sapiens) + Ras and Rab interactor 1 (Homo sapiens), …; in the data active = inhibition above about 5%, passing the limit was not always enough
NadD block: inhibitors of S. aureus NadD, primary screen, biochemical, colorimetric, uHTS; Nicotinate-nucleotide adenylyltransferase NadD (Staphylococcus aureus N315); hit rate 0.78% among 360,000; inhibition, % at 20 µM; purified NadD enzyme, colorimetric absorbance read-out; in the data active = inhibition above about 26%
XiGFP reactiv: activators of inactive X chromosome reactivation, primary screen, imaging, XiGFP fibroblasts, GFP high-content imaging, set 2; XiGFP mouse fibroblasts, % GFP-positive cells imaging, 3 d; cells co-treated with 5-aza-dC sensitizer; scaled so ellipticine positive control = 100%; hit rate 0.055% among 360,000; activation, % at 7.58 µM;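 active = mean normalized replicate activation at least 10% and every replicate at or above 10%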;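 note: 0% = median of on-plate neutral control wells and 100% = ellipticine 6 µM median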
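System: SV40-immortalized XiGFP fibroblast cells, line 68-5-11 / Incubation: 3-day compound exposure, then 15 min fixation at room temperature / Compound: single concentration per compound, delivered by pin transfer / Buffer or medium: DMEM plus 5-aza-dC sensitizer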
Rpn11 inh: Rpn11 (PSMD14) deubiquitinase inhibitors, primary screen, biochemical, fluorescence polarization, uHTS; 26S proteasome non-ATPase regulatory subunit 14 (Homo sapiens), O00487; inhibition, % at 20 µM; hit rate 0.59% among 360,000; human 26S proteasome, Ub4-pepOG fluorescence polarization; 20S core pre-blocked with epoxomicin;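 active = inhibition at 20 µM, scaled to each plate's controls, above about 33%, limit read from the data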
Target sequence (O00487 whole entry, looked up): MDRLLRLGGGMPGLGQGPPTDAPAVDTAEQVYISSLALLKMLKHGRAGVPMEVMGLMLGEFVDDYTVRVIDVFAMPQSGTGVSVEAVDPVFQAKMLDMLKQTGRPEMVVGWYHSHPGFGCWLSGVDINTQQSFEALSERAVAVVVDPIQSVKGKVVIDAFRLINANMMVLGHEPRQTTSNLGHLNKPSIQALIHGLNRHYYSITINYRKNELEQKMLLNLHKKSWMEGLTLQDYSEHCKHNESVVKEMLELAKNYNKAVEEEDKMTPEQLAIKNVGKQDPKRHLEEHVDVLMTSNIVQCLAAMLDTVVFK
Rpn11 inh conf: Rpn11 (PSMD14) deubiquitinase inhibitors, confirmation, biochemical, fluorescence polarization, single concentration; shares compounds with Rpn11 inh; purified human 26S proteasome, Ub4-pepOG fluorescence polarization; proteasome pretreated with epoxomicin; inhibition, % at 20 µM; hit rate 29% among 1,900; AID 602318, 2012
MMP-2 inh: MMP-2 enzyme inhibition, confirmation, counter-screen for RPN11 inhibitor project, biochemical, fluorescence, single concentration; AID 602330, 2012; shares compounds with Rpn11 inh; recombinant MMP-2, FRET peptide cleavage fluorescence; inhibition, % at 20 µM; hit rate 4% among 1,900;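 note: human MMP-2 activated beforehand with APMA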
Thrombin FP: bovine thrombin protease inhibition, confirmation, counter-screen for Rpn11 inhibitor project, biochemical, fluorescence polarization, single concentration; shares compounds with Rpn11 inh; bovine thrombin cleavage of Ub4-pepOG; inhibition, % at 20 µM; hit rate 13% among 1,900;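 active = mean inhibition at least 40% at 20 µM, or signal 3 deviations below plate average, so some actives read negative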;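 note: plate controls were thrombin with DMSO for no effect and buffer wells lacking thrombin for full effect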
* = called active by the depositor; nt = not tested or not shown; + = active, no number. This is a sample that favours compounds with a hit; in the whole collection about 1.9% have one here. Cut-off read from the data, not from the text of the source, unless noted: active = inhibition above about 40%; inactive = the rest.

SMILES	ABHD5-PLIN5 inh	Rin1 Abl inh	NadD block	XiGFP reactiv	Rpn11 inh	Rpn11 inh conf	MMP-2 inh	Thrombin FP
N#CC(=Cc1ccccn1)c1nc(-c2ccc(Cl)cc2)cs1	13	1	2	1	nt	nt	nt	nt
Cc1cc2ncn(/N=C/c3ccc([N+](=O)[O-])o3)c2cc1C	-8	0	-2	nt	50*	50*	-22	20
CN1C(=O)/C(=C/c2ccc(C(=O)Nc3ccc(O)cc3C(=O)O)cc2)SC1=S	3	-2	40*	0	1	nt	nt	nt
CC(C)(C)OC(=O)NCc1ccc(CNC(=O)c2ncn(Cc3ccccc3)c2C(=O)NCc2ccc(CNC(=O)OC(C)(C)C)cc2)cc1	-5	1	12	0	3	nt	nt	nt
C[C@H](CO)N1C[C@H](C)[C@@H](CN(C)C(=O)NC2CCCCC2)Oc2ccc(NC(=O)C3CC3)cc2CC1=O	nt	nt	nt	-1	nt	nt	nt	nt
Cc1ccc(C(=O)N=c2sccn2C)cc1S(=O)(=O)N1CCOCC1	-6	-2	-1	0	68*	1	30	14
COCCNC(=O)c1c(N)n(CCCn2ccnc2)c2nc3ccccc3nc12	-10	-7	6	nt	40*	-18	-17	-15
COc1ccc2c3c([nH]c2c1)[C@@H](CO)N(C(=O)NC1CCCC1)CC31CN(S(C)(=O)=O)C1	nt	nt	nt	0	nt	nt	nt	nt
Cc1cccc(N=C2NC(=O)/C(=C\c3cccs3)S2)c1	0	-2	3	0	42*	-1	-40	-12
CCOc1ccc(CCNC(=O)Cn2c(=O)c3cccn3c3cccnc32)cc1	1	3	-3	0	42*	2	-11	-5
COCCCn1c(=O)/c(=C\c2cccc(OC)c2OC)s/c1=C(/C#N)C(=O)Nc1ccc(C(=O)O)cc1	-9	1	22	0	102*	46*	2	86*
CC(=O)N(CCCN1CCOCC1)Cc1ccncc1	1	-1	4	nt	40*	-6	0	-10
Cn1c2ccccc2c2ccc3c(c21)C(=O)C=CC3=O	6	5	30	0	16	nt	nt	nt
Cc1ccc(C2CC(c3cccs3)=NN2S(=O)(=O)c2ccc(C)cc2)cc1 (stereo not drawn)	-5	1	1	0	45*	41*	-12	19
C[C@H](CO)N1C[C@H](C)[C@H](CN(C)CC2CCCCC2)Oc2c(NS(=O)(=O)c3cn(C)cn3)cccc2C1=O	nt	nt	nt	0	nt	nt	nt	nt
Cc1ccccc1-c1cnc2c(c1)C(=O)N([C@@H](C)CO)C[C@H](C)[C@H](CN(C)Cc1cccnc1)O2	nt	nt	nt	1	nt	nt	nt	nt
Cc1ccc2c3c(cccc13)-c1ccccc1C2=O	-2	-2	1	0	-52	nt	nt	nt
Cc1cc(C(=O)N/N=C/c2ccc(-c3cccc(Cl)c3Cl)o2)n[nH]1	-7	-2	13	0	59*	22	-34	-13
CC(C)C(=O)NC(c1cccc([N+](=O)[O-])c1)c1ccc2cccnc2c1O (stereo not drawn)	13	4	1	0	26	nt	nt	nt
CCC(=O)Nc1ccc(F)c(Cl)c1	0	4	9	nt	-2	nt	nt	nt
CN(C)C(=O)C[C@H]1C=C[C@H](NC(=O)C2CC2)[C@@H](CO)O1	nt	nt	nt	0	nt	nt	nt	nt
O=C(CCOc1ccccc1)Nc1ccccc1[N+](=O)[O-]	2	2	-2	0	34*	-14	14	-13
CCCCCCN1C=CC=C/C1=C\C=C(C#N)C#N	4	-10	-6	0	62*	4	-5	11
Cc1nn(-c2ccccc2)c(Cl)c1/C=N/NC(=O)c1cccc(S(=O)(=O)N2CCCC2)c1	-4	0	4	0	40*	28	31	-10
COc1cc(OC)cc(-n2nnnc2SCC(=O)N2CCCC2)c1	10	-5	-2	nt	4	nt	nt	nt
SMILES	ABHD5-PLIN5 inh	Rin1 Abl inh	NadD block	XiGFP reactiv	Rpn11 inh	Rpn11 inh conf	MMP-2 inh	Thrombin FP
Nc1cc(=O)[nH]c(SCC(=O)N2N=C(c3ccc(Cl)cc3)CC2c2ccco2)n1 (stereo not drawn)	5	2	28	0	44*	3	-40	-6
O=C(NCc1ccc(Cl)cc1)c1ccc(OCC2CCCO2)cc1 (stereo not drawn)	9	2	4	0	37*	-3	-17	-10
O=C(CN1C(=O)c2ccccc2S1(=O)=O)NCCSc1ccccc1	10	-4	6	nt	41*	-7	-26	-19
CC(C)NC(=O)N(C)C[C@@H]1Oc2ccc(N(S(C)(=O)=O)S(C)(=O)=O)cc2C(=O)N(C)C[C@@H]1C	nt	nt	nt	0	nt	nt	nt	nt
COc1cc(NC(=O)CN(C)S(=O)(=O)c2ccc(C)cc2)cc(OC)c1	3	-1	-5	nt	38*	3	21	-1
c1ccc2[nH]c(CSc3nc4ccccc4s3)nc2c1	0	1	3	nt	13	nt	nt	nt
CNC[C@H]1Oc2ccccc2C(=O)N(C)C[C@@H]1C	nt	nt	nt	0	nt	nt	nt	nt
O=C(NCc1ccco1)c1ccc(C(=O)NCc2ccco2)cc1	2	6	3	0	-16	nt	nt	nt
Cc1ccc(C2N(c3ccccc3)C(=O)N3CCCN23)cc1 (stereo not drawn)	9	0	-1	0	1	nt	nt	nt
C[C@H](CO)N1C[C@H](C)[C@@H](CN(C)C(=O)Nc2cccc(F)c2)Oc2ncc(Br)cc2C1=O	4	0	2	0	79*	8	-20	0
CO[C@@H]1CN(C)C(=O)c2cc(NC(=O)C3CCOCC3)ccc2OC[C@H](C)N(C(C)=O)C[C@@H]1C	nt	nt	nt	0	nt	nt	nt	nt
Nc1c(C(=O)N/N=C/c2ccc(F)cc2)oc2nc(-c3ccccc3)cc(-c3ccco3)c12	-6	-4	11	0	44*	94*	-18	20
O=C(Nc1c[nH]c(=O)[nH]c1=O)c1ccc2c(c1)C(=O)N(c1cccc([N+](=O)[O-])c1)C2=O	1	0	10	0	57*	4	-22	1
